# Reference: PMC3793015 (Journal of agricultural and food chemistry, 2013)
# Columns and labels:
# HT-29 cells = assay: Cellular uptake and metabolism of α-MG; format: in vitro ADME, human
# How it was run: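 HT-29 monolayers, 2 days post-confluence, given 8.5 μM compound in Tween 40 micelles in medium for 24 h. Activated cultures had 800 ng/mL LPS for 4 h, then a PBS wash, before compound. Spent medium and cells were collected separately, extracted and analysed by RP-HPLC, including glucuronide/sulfate conjugates. Xanthones were identified by retention time and UV spectrum and quantified against five-point mangostin standard curves. Results are given as % of initial compound; mean ± SD, n ≥ 5.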
# HepG2 = assay: Cytotoxicity of α-MG; format: cell-based, human; details: read-out: IC50 (cytotoxicity); HepG2, 24 h, 10% FBS delivery
# How it was run: (§1)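 Cytotoxicity was judged by phase-contrast morphology and MTT reduction to formazan after exposure to increasing compound concentrations. Exposure was 24 h for RAW 264.7, MDM, HepG2 and HT-29, 8 h for PMA-differentiated THP-1, and 4 h for differentiated Caco-2. Delivery was DMSO into 10% FBS medium for RAW 264.7, THP-1 and HepG2; FBS-complexed compound at 10% FBS in RPMI 1640 for MDM; Tween 40 micelles for Caco-2 and HT-29.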
# [1] = system: IL-8 secretion by colonic HT-29 cells; assay: IL-8 secretion; format: cell-based, human
# How it was run: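 HT-29 monolayers, 2 days post-confluence, were pretreated with compound delivered in Tween 40 micelles. Activation used LPS from E. coli O111:B4. IL-8 secreted into the medium was quantified by ELISA, in both activated and nonactivated cultures.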
# THP-1 cells = assay: Cellular uptake and metabolism of α-MG; format: in vitro ADME, human
# How it was run: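 THP-1 monocytes were differentiated with 100 nM PMA for 48 h, then exposed 24 h to 5.2 μM compound (DMSO stock into 10% FBS medium). Activated cultures were pre-exposed to 5 ng/mL LPS for 4 h and washed with PBS. Spent medium and cells were collected separately, extracted and analysed by RP-HPLC for free and glucuronidated/sulfated xanthones. Amounts are % of initial compound; mean ± SD, n ≥ 5.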
# [2] = system: LPS-induced production of NO in RAW 264.7 cells; assay: LPS-induced production of NO; format: cell-based, murine; details: RAW 264.7, data not shown
# How it was run: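 RAW 264.7 cells, 2 days post-confluence, were pretreated 2 h with compound (DMSO stock into 10% FBS medium). They were then stimulated 16 h with 5 ng/mL E. coli O111:B4 LPS. NO production was estimated as medium nitrite by the Griess reaction.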
# [3] = system: TNF-α secretion by HepG2 cells; assay: TNF-α secretion; format: cell-based, human
# How it was run: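 HepG2 monolayers, 2 days post-confluence, were pretreated with compound (DMSO stock into 10% FBS medium) and then stimulated with phorbol 12-myristate 13-acetate. Secreted TNF-α was quantified by ELISA in activated and nonactivated cultures.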
# [4] = Stability of α-MG during incubation in cell-free culture media; format: physicochemical; details: for calculated rate of α-MG loss per hour: DMSO, 24 h incubation; for recovery of α-MG after 24 h incubation: Tween 40 micelles
# How it was run: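 Compound was incubated cell-free for 24 h at 37 °C in RPMI, MEM, DMEM or McCoy's 5A, sampled at 0, 4, 8 and 24 h, extracted and analysed by RP-HPLC. Vehicles tested were: DMSO into medium without FBS or with 10% FBS (final DMSO <0.03%); Tween 40 micelles (final <0.02%) in DMEM or McCoy's; compound preincubated 48 h in 100% FBS, diluted 1:10 in RPMI 1640. Mean ± SD, n = 3 dishes.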
# MDM cells = assay: Cellular uptake and metabolism of α-MG; format: in vitro ADME, human; details: 24 h
# How it was run: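 Monocytes came from buffy-coat mononuclear cells, isolated on Ficoll and by clumping, then differentiated 6 days with 50 ng/mL M-CSF (97% CD14/CD11b-positive). Compound (3.3 μM) was delivered in 100% FBS, diluted to 10% FBS in RPMI 1640, for 24 h. Activated cultures first had 100 ng/mL LPS for 4 h, then a PBS wash. Medium and cells were analysed separately by RP-HPLC, including conjugates; mean ± SD, n ≥ 5.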
# [5] = system: IL-8 secretion by enterocyte-like Caco-2 cells; assay: IL-8 secretion into basolateral medium; format: cell-based, human
# How it was run: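 Caco-2 monolayers were differentiated 21–25 days post-confluence on Transwell inserts. Compound in Tween 40 micelles went into the apical compartment, and IL-1β was added basolaterally. IL-8 in basolateral medium was measured by ELISA, with and without IL-1β.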
# THP-1 = assay: Cytotoxicity of α-MG; format: cell-based, human; details: read-out: IC50 (cytotoxicity); THP-1, 8 h, 10% FBS delivery
# How it was run: as §1
# HT-29 = assay: Cytotoxicity of α-MG; format: cell-based, human; details: read-out: IC50 (cytotoxicity); HT-29, 24 h, Tween 40 delivery
# How it was run: as §1
# Caco-2 = assay: Cytotoxicity of α-MG; format: cell-based, human; details: read-out: IC50 (cytotoxicity); Caco-2, 4 h, Tween 40 delivery
# How it was run: as §1
# [6] = 24 h after addition of α-MG, control cultures, nd: not detected
smiles,measurement,setting,value
"COc1c(O)cc2oc3cc(O)c(CC=C(C)C)c(O)c3c(=O)c2c1CC=C(C)C [α-MG, α-mangostin]","xanthone in media, HT-29","HT-29 cells; 0 h, amount of α-MG at start",16517 ± 373
same,"intracellular profile table, α-MG at 0 h, HT-29","HT-29 cells; 0 h, control cultures",16517 ± 373
same,"intracellular xanthone, HT-29",HT-29 cells; [6],807 ± 178
same,"ratio of free to conjugated xanthones in medium, activated vs control","HT-29 cells; HT-29, 800 ng/mL LPS 4 h before α-MG, 24 h, p < 0.05",increased
same,"free xanthones in medium, of initial α-MG","HT-29 cells; HT-29, 8.5 μM, 24 h, control",7 ± 2%
same,nonconjugated xanthones in cells,"HT-29 cells; HT-29, 8.5 μM, 24 h, control",only traces
same,"phase II conjugates in cells, of α-MG added","HT-29 cells; HT-29, 8.5 μM, 24 h, control",5 ± 1%
same,"phase II conjugates in medium, of α-MG added","HT-29 cells; HT-29, 8.5 μM, 24 h, control",42 ± 3%
same,recovery of α-MG,"HT-29 cells; HT-29, 24 h incubation",54 ± 4%
same,IC50,HepG2,25 µM
same,inhibition of IL-8 chemokine secretion,"[1]; activated HT-29, 10 μM pretreatment 1 h, LPS 100 ng/mL 16 h",30–40%
same,effect on basal secretion of IL-8,[1]; nonactivated HT-29 cultures,more than doubled
same,"xanthone in media, THP-1","THP-1 cells; 0 h, amount of α-MG at start",33710 ± 161 pmol/dish
same,"intracellular profile table, α-MG at 0 h, THP-1","THP-1 cells; 0 h, control cultures",33710 ± 161 pmol/dish
same,"intracellular xanthone, THP-1",THP-1 cells; [6],11439 ± 995 pmol/dish
same,"intracellular ratio of free to conjugated xanthones, activated vs control","THP-1 cells; THP-1, 5 ng/mL LPS 4 h before α-MG, 24 h, p < 0.05",increased
same,"free xanthones in cells, of initial α-MG","THP-1 cells; THP-1, 5.2 μM, 24 h, control",20 ± 4%
same,"free xanthones in spent medium, of initial α-MG","THP-1 cells; THP-1, 5.2 μM, 24 h, control",40 ± 1%
same,"phase II conjugates in cells, of initial α-MG","THP-1 cells; THP-1, 5.2 μM, 24 h, control",14 ± 3%
same,"recovery of xanthones, of α-MG added","THP-1 cells; THP-1, 24 h incubation",75 ± 6%
same,inhibition of LPS-induced production of NO,[2]; 1 μM,50%
same,inhibition of LPS-induced production of NO,[2]; 3 μM,61%
same,inhibition of LPS-induced production of NO,[2]; 10 μM,78%
same,attenuation of TNF-α secretion,"[3]; PMA-activated HepG2, 7 μM pretreatment 16 h, PMA 50 ng/mL 4 h",22%
same,effect on secretion of TNF-α,[3]; nonactivated HepG2 cultures,not altered
same,calculated rate of α-MG loss per hour,"[4]; DMEM lacking FBS, cell free",3.2%
same,recovery of α-MG after 24 h incubation,"[4]; DMEM without FBS, cell free",110 ± 3
same,stability of α-MG during 24 h incubation,"[4]; DMSO stock added to media (RPMI 1640, MEM, DMEM) with 10% (v/v) FBS, cell free",101 ± 6%
same,calculated rate of α-MG loss per hour,"[4]; MEM lacking FBS, cell free",4.0%
same,calculated rate of α-MG loss per hour,"[4]; McCoy's 5A lacking FBS, cell free",2.3%
same,recovery of α-MG after 24 h incubation,"[4]; McCoy's medium without FBS, cell free",108 ± 4
same,calculated rate of α-MG loss per hour,"[4]; RPMI lacking FBS, cell free",2.7%
same,stability of α-MG after 24 h,"[4]; added to 100% FBS diluted 1:10 (v:v) into RPMI 1640, cell free",95 ± 8%
same,"free xanthones in spent medium, of initial α-MG","MDM cells; 3.3 μM, control",57 ± 4%
same,"free α-MG in cells, of total","MDM cells; 3.3 μM, control",22 ± 5%
same,"glucuronidated/sulfated conjugates of α-MG in cells, of total","MDM cells; 3.3 μM, control",20 ± 10%
same,recovery of α-MG equivalents added,MDM cells,99 ± 12%
same,inhibition of IL-8 chemokine secretion,"[5]; activated Caco-2, 15 μM pretreatment 4 h, IL-1β 5 ng/mL 16 h",30–40%
same,effect on secretion of IL-8,[5]; nonactivated Caco-2 cultures,not altered
same,IC50,THP-1,23 µM
same,IC50,HT-29,180 µM
same,IC50,Caco-2,> 80 µM
